Test results taken from ChEMBL document CHEMBL4689842, “EUbOPEN Chemogenomics Library wave 1” (2021).
“And” between values parts separate entries of the source, which are not always exact repeats. Equal entries are not always repeated.

Key:
Type in all cases: toxicity, cell-based
Fibroblast [1] = experiment: Multiplex assay against human fibroblast
Procedure, shortened: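 Live cells were stained at seeding with Hoechst33342, BioTracker Green Microtubule Cytoskeleton Dye, MitoTracker Red and Annexin V Alexa Fluor 680. Following compound addition, they were imaged on a CQ1 microscope at 37°C and 5% CO2 and gated by CellPathfinder machine learning into Hoechst high-intensity objects or normal cells, with normal cells split into healthy, pyknosed or fragmented nuclei and pyknosed cells into mitotic or apoptotic. Tubulin, mitochondrial-mass and membrane-permeability phenotypes are per cents of healthy-nucleus cells.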

Fibroblast [2] = experiment: Incucyte cell viability with human fibroblast; conditions: 10 µM, compound concentration 10 uM; also: filed as whole numbers so only -1 and 0 and 1 occur
U2OS = experiment: Incucyte cell viability with U2OS; conditions: human, 10 µM, compound concentration 10 uM; also: filed as whole numbers so only -1 and 0 and 1 occur
[3] = 12 h, 1 µM, compound concentration 1 uM, replicate 1
[4] = 12 h, 1 µM, compound concentration 1 uM, replicate 2
[5] = 12 h, 10 µM, compound concentration 10 uM, replicate 1
[6] = 12 h, 10 µM, compound concentration 10 uM, replicate 2
[7] = 24 h, 1 µM, compound concentration 1 uM, replicate 1
[8] = 24 h, 1 µM, compound concentration 1 uM, replicate 2
[9] = 24 h, 10 µM, compound concentration 10 uM, replicate 1
[10] = 24 h, 10 µM, compound concentration 10 uM, replicate 2
[11] = 48 h, 10 µM, compound concentration 10 uM, replicate 1
[12] = 48 h, 10 µM, compound concentration 10 uM, replicate 2
[13] = 6 h, replicate number 1, timepoint 6 hours
[14] = 12 h, replicate number 1, timepoint 12 hours
[15] = 18 h, replicate number 1, timepoint 18 hours
[16] = 24 h, replicate number 1, timepoint 24 hours

COc1cc(N2CCC(N(C)C)CC2)ccc1Nc1ncc(Cl)c(Nc2ccccc2P(C)(C)=O)n1
Population Apoptotic (%) (Fibroblast [1]; [3]): 64%
Population Fragmented Nuclei (%) (Fibroblast [1]; [3]): 26%
Population Healthy Nuclei (%) (Fibroblast [1]; [3]): 56%
Population Hoechst High Intensity Objects (%) (Fibroblast [1]; [3]): 14%
Population Membrane Permeable-Phenotype (%) (Fibroblast [1]; [3]): 8%
Population Mitochondria Different-Phenotype (%) (Fibroblast [1]; [3]): 6%
Population Mitotic Cells (%) (Fibroblast [1]; [3]): 35%
Population Normal (%) (Fibroblast [1]; [3]): 85%
Population Pyknosed Nuclei (%) (Fibroblast [1]; [3]): 16%
Population Tubulin-Different-Phenotype (%) (Fibroblast [1]; [3]): 6%
Total Cell Count (Fibroblast [1]; [3]): 202
Population Apoptotic (%) (Fibroblast [1]; [4]): 42%
Population Fragmented Nuclei (%) (Fibroblast [1]; [4]): 52%
Population Healthy Nuclei (%) (Fibroblast [1]; [4]): 31%
Population Hoechst High Intensity Objects (%) (Fibroblast [1]; [4]): 24%
Population Membrane Permeable-Phenotype (%) (Fibroblast [1]; [4]): 14%
Population Mitochondria Different-Phenotype (%) (Fibroblast [1]; [4]): 7%
Population Mitotic Cells (%) (Fibroblast [1]; [4]): 57%
Population Normal (%) (Fibroblast [1]; [4]): 75%
Population Pyknosed Nuclei (%) (Fibroblast [1]; [4]): 15%
Population Tubulin-Different-Phenotype (%) (Fibroblast [1]; [4]): 21%
Total Cell Count (Fibroblast [1]; [4]): 58
Population Apoptotic (%) (Fibroblast [1]; [5]): 73% and 69%
Population Fragmented Nuclei (%) (Fibroblast [1]; [5]): 27% and 24%
Population Healthy Nuclei (%) (Fibroblast [1]; [5]): 45% and 57%
Population Hoechst High Intensity Objects (%) (Fibroblast [1]; [5]): 13%
Population Mitochondria Different-Phenotype (%) (Fibroblast [1]; [5]): 7% and 6%
Population Mitotic Cells (%) (Fibroblast [1]; [5]): 26% and 30%
Population Normal (%) (Fibroblast [1]; [5]): 86%
Population Pyknosed Nuclei (%) (Fibroblast [1]; [5]): 27% and 17%
Total Cell Count (Fibroblast [1]; [5]): 98 and 215
Population Apoptotic (%) (Fibroblast [1]; [6]): 37% and 88%
Population Fragmented Nuclei (%) (Fibroblast [1]; [6]): 45% and 26%
Population Healthy Nuclei (%) (Fibroblast [1]; [6]): 32%
Population Hoechst High Intensity Objects (%) (Fibroblast [1]; [6]): 39% and 16%
Population Membrane Permeable-Phenotype (%) (Fibroblast [1]; [6]): 8% and 15%
Population Normal (%) (Fibroblast [1]; [6]): 60% and 83%
Population Pyknosed Nuclei (%) (Fibroblast [1]; [6]): 21% and 40%
Population Tubulin-Different-Phenotype (%) (Fibroblast [1]; [6]): 41% and 90%
Total Cell Count (Fibroblast [1]; [6]): 61 and 73
Population Apoptotic (%) (Fibroblast [1]; [7]): 96%
Population Fragmented Nuclei (%) (Fibroblast [1]; [7]): 18%
Population Healthy Nuclei (%) (Fibroblast [1]; [7]): 65%
Population Hoechst High Intensity Objects (%) (Fibroblast [1]; [7]): 14%
Population Membrane Permeable-Phenotype (%) (Fibroblast [1]; [7]): 6%
Population Mitotic Cells (%) (Fibroblast [1]; [7]): 3%
Population Normal (%) (Fibroblast [1]; [7]): 85%
Population Pyknosed Nuclei (%) (Fibroblast [1]; [7]): 16%
Population Tubulin-Different-Phenotype (%) (Fibroblast [1]; [7]): 4%
Total Cell Count (Fibroblast [1]; [7]): 204
Population Apoptotic (%) (Fibroblast [1]; [8]): 57%
Population Fragmented Nuclei (%) (Fibroblast [1]; [8]): 43%
Population Healthy Nuclei (%) (Fibroblast [1]; [8]): 38%
Population Hoechst High Intensity Objects (%) (Fibroblast [1]; [8]): 32%
Population Membrane Permeable-Phenotype (%) (Fibroblast [1]; [8]): 0%
Population Mitochondria Different-Phenotype (%) (Fibroblast [1]; [8]): 6%
Population Mitotic Cells (%) (Fibroblast [1]; [8]): 42%
Population Normal (%) (Fibroblast [1]; [8]): 67%
Population Pyknosed Nuclei (%) (Fibroblast [1]; [8]): 17%
Population Tubulin-Different-Phenotype (%) (Fibroblast [1]; [8]): 13%
Total Cell Count (Fibroblast [1]; [8]): 58
Population Apoptotic (%) (Fibroblast [1]; [9]): 68% and 88%
Population Fragmented Nuclei (%) (Fibroblast [1]; [9]): 29% and 31%
Population Healthy Nuclei (%) (Fibroblast [1]; [9]): 50% and 54%
Population Hoechst High Intensity Objects (%) (Fibroblast [1]; [9]): 13%
Population Mitochondria Different-Phenotype (%) (Fibroblast [1]; [9]): 14% and 9%
Population Mitotic Cells (%) (Fibroblast [1]; [9]): 31% and 11%
Population Normal (%) (Fibroblast [1]; [9]): 86%
Population Pyknosed Nuclei (%) (Fibroblast [1]; [9]): 19% and 14%
Total Cell Count (Fibroblast [1]; [9]): 94 and 210
Population Apoptotic (%) (Fibroblast [1]; [10]): 66% and 92%
Population Fragmented Nuclei (%) (Fibroblast [1]; [10]): 47% and 26%
Population Healthy Nuclei (%) (Fibroblast [1]; [10]): 35% and 15%
Population Hoechst High Intensity Objects (%) (Fibroblast [1]; [10]): 39% and 38%
Population Normal (%) (Fibroblast [1]; [10]): 60% and 61%
Population Tubulin-Different-Phenotype (%) (Fibroblast [1]; [10]): 41% and 100%
Total Cell Count (Fibroblast [1]; [10]): 56 and 75
Population Apoptotic (%) (Fibroblast [1]; [11]): 87%
Population Fragmented Nuclei (%) (Fibroblast [1]; [11]): 47%
Population Healthy Nuclei (%) (Fibroblast [1]; [11]): 41%
Population Hoechst High Intensity Objects (%) (Fibroblast [1]; [11]): 22%
Population Membrane Permeable-Phenotype (%) (Fibroblast [1]; [11]): 20%
Population Mitochondria Different-Phenotype (%) (Fibroblast [1]; [11]): 23%
Population Mitotic Cells (%) (Fibroblast [1]; [11]): 12%
Population Normal (%) (Fibroblast [1]; [11]): 77%
Population Pyknosed Nuclei (%) (Fibroblast [1]; [11]): 10%
Population Tubulin-Different-Phenotype (%) (Fibroblast [1]; [11]): 70%
Total Cell Count (Fibroblast [1]; [11]): 94
Population Apoptotic (%) (Fibroblast [1]; [12]): 66%
Population Fragmented Nuclei (%) (Fibroblast [1]; [12]): 34%
Population Healthy Nuclei (%) (Fibroblast [1]; [12]): 61%
Population Hoechst High Intensity Objects (%) (Fibroblast [1]; [12]): 16%
Population Membrane Permeable-Phenotype (%) (Fibroblast [1]; [12]): 22%
Population Mitochondria Different-Phenotype (%) (Fibroblast [1]; [12]): 9%
Population Mitotic Cells (%) (Fibroblast [1]; [12]): 33%
Population Normal (%) (Fibroblast [1]; [12]): 83%
Population Pyknosed Nuclei (%) (Fibroblast [1]; [12]): 4%
Population Tubulin-Different-Phenotype (%) (Fibroblast [1]; [12]): 56%
Total Cell Count (Fibroblast [1]; [12]): 86
Growth Rate (Fibroblast [2]; 0 h, replicate number 2, timepoint 0 hours): 0
Growth Rate (Fibroblast [2]; [13]): 1
Growth Rate (Fibroblast [2]; [14]): 0
Growth Rate (Fibroblast [2]; 12 h, replicate number 2, timepoint 12 hours): 1
Growth Rate (Fibroblast [2]; [15]): 0
Growth Rate (Fibroblast [2]; 18 h, replicate number 2, timepoint 18 hours): 1
Growth Rate (Fibroblast [2]; [16]): 0
Growth Rate (U2OS; 0 h, replicate number 1, timepoint 0 hours): 0
Growth Rate (U2OS; [13]): 0
Growth Rate (U2OS; [14]): 0
Growth Rate (U2OS; [15]): 0
Growth Rate (U2OS; [16]): 0
